Data taken from ChEMBL document CHEMBL2151009, “Structures and mechanisms of antitumor agents: xestoquinones uncouple cellular respiration and disrupt HIF signaling in human breast tumor cells” (J Nat Prod, 2012).
pIC50: −log10 of the molar value. Structures can show the parent of a compound that is named as a salt. Active and inactive are the calls of the source. No cut-off for these calls is given here.

Tests used:
MDA-MB-231 [1] = assay: Cytotoxicity against human MDA-MB-231 cells after 48 hrs by SRB assay; assay type: functional, cell-based; details: MDA-MB-231, 48 h
In short: (§1)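 Cells from ATCC treated 48 h with compounds from DMSO stocks (final DMSO under 0.5%). IC50 and 95% CI fitted from one experiment run in triplicate.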

[2] = target: T1, Hypoxia inducible factors; HIF-1-alpha, HIF-2-alpha (Homo sapiens, UniProt Q16665+Q99814); assay: Inhibition of hypoxia-induced HIF1 activation in human T47D cells after 16 hrs by HRE3-TK-luciferase reporter gene assay; assay type: cell-based
In short: (§2)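 T47D reporter assay for HIF-1 activity. Induced by hypoxia (1% O2) or by 1,10-phenanthroline (10 μM). Compounds tested at 0.3–30 μM in half-log steps; cycloheximide 1 μM as positive control. Luciferase signal expressed as % inhibition of the induced control without compound. IC50 and 95% CI from one experiment in triplicate.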

T47D [3] = assay: Effect on cellular respiration in human T47D cells assessed as increase in oxygen consumption at 10 to 30 uM; assay type: functional
In short: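 Oxygen consumption of intact respiring T47D cells. Compound added in half-log increments; FCCP as reference uncoupler. Rate expressed as % of untreated control. For 10 and 30 μM: mean + SD from three independent experiments. Lower concentrations: n = 2.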

[4] = target: T1, Hypoxia inducible factors; HIF-1-alpha, HIF-2-alpha; assay: Inhibition of HIF1-mediated VEGF production in human T47D cells under 1,10-phenanthroline-induced hypoxic condition at 10 uM after 16 hrs by ELISA; assay type: cell-based
In short: (§3)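 T47D cells exposed 16 h to hypoxia (1% O2) or to 1,10-phenanthroline (10 μM), with compound at 10 μM. Secreted VEGF in conditioned medium measured by ELISA and normalized to cellular protein. Cycloheximide 10 μM as positive control; normoxic medium control included. Mean + SD of one experiment in triplicate.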

[5] = target: T1, Hypoxia inducible factors; HIF-1-alpha, HIF-2-alpha; assay: Inhibition of HIF1-mediated VEGF production in human T47D cells under hypoxic condition at 10 uM after 16 hrs by ELISA; assay type: cell-based; in short: as §3
[6] = target: T1, Hypoxia inducible factors; HIF-1-alpha, HIF-2-alpha; assay: Inhibition of 1,10-phenanthroline-induced HIF1 activation in human T47D cells after 16 hrs by HRE3-TK-luciferase reporter gene assay; assay type: cell-based; in short: as §2
T47D [7] = assay: Decrease in mitochondrial membrane potential in human T47D cells at 10 uM after 15 to 20 mins by TMRM assay; assay type: functional, cell-based
In short: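 T47D cells preloaded with TMRM, then given compound. Epifluorescence images taken before and 15–20 min after addition. Per-cell fluorescence intensity quantified; solvent control 0.26% DMSO; FCCP as reference. Groups compared by unpaired t test.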

T47D [8] = assay: Cytotoxicity against human T47D cells after 48 hrs by SRB assay; assay type: functional, cell-based; in short: as §1
MDA-MB-231 [9] = assay: Cytotoxicity against human MDA-MB-231 cells assessed as decrease in cell viability at 30 uM after 48 hrs by SRB assay; assay type: functional
T47D [10] = assay: Cytotoxicity against human T47D cells assessed as decrease in cell viability at 30 uM after 48 hrs by SRB assay; assay type: functional

Row | Structure (SMILES) | pIC50 (MDA-MB-231 [1]) | IC50 [2] | Activity (T47D [3]) | inhibition [4] | inhibition [5] | IC50 [6] | Activity (T47D [7]) | pIC50 (T47D [8]) | Activity (MDA-MB-231 [9]) | Activity (T47D [10])
1 | C[C@@]12CCCc3coc(c31)C(=O)c1cc3c(cc12)C(=O)C=C(CO)C3=O | 5.19 | 1.7 µM | 47% | Active | Active | 1.2 µM | Active | 5.44 |  | 
2 | C[C@@]12CCCc3coc(c31)C(=O)c1cc3c(cc12)C(=O)C(CO)=CC3=O | 5.20 | 2.3 µM |  | Active | Active | 1.5 µM |  | 5.37 |  | 
3 | C[C@@]12CCCc3coc(c31)C(=O)c1cc3c(cc12)C(=O)CCC3=O | 4.55 | 10.6 µM |  | inactive | inactive | 4.2 µM |  | 4.80 |  | 
4 | C[C@@]12CCCc3coc(c31)C(=O)c1cc3c(cc12)C(=O)C1=NCCS(=O)(=O)C1=C3O [ADOCIAQUINONE A] | 5.20 | 6.4 µM | 47% | Active | inactive | 0.2 µM | inactive | 5.59 |  | 
5 | C[C@@]12CCCc3coc(c31)C(=O)c1cc3c(cc12)C(=O)C1=C(NCCS1(=O)=O)C3=O [ADOCIAQUINONE B] | 5.21 | 4.6 µM |  | Active | inactive | 0.2 µM |  | 5.54 |  | 
6 | C[C@@]12CCCc3coc(c31)C(=O)c1cc3c(O)ccc(OS(=O)(=O)O)c3cc12 [XESTOQUINOL SULFATE] | < 4.52 | > 30 µM |  |  |  | > 30 µM |  | < 4.52 | <5% | <5%
7 | C[C@@]12CCCc3coc(c31)C(=O)c1cc3c(cc12)C(=O)C=CC3=O [XESTOQUINONE] | 4.69 | 12.3 µM | 47% | inactive | inactive | 7.3 µM | inactive | 4.86 |  | 
